Data from ChEMBL document CHEMBL4028828, “Syntheses of benzophenone-xanthone hybrid polyketides and their antibacterial activities” (2017).
Values after ≈ are worked out from the molar mass of the structure shown. Active and inactive are the calls of the source. No cut-off for these calls is given here.

Tests used:
Format in all cases: functional
Klebsiella pneumoniae = assay: Antibacterial activity against Klebsiella pneumoniae NBRC 14940 after overnight incubation by microdilution method
Method in brief: (§1)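 Broth microdilution MIC, modified Eloff method. Compounds were dissolved in DMSO (under 5%) and tested in duplicate. Two-fold serial dilution followed by overnight incubation at 37 °C. MIC is the lowest concentration inhibiting growth.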

Escherichia coli = assay: Antibacterial activity against Escherichia coli NBRC 102203 after overnight incubation by microdilution method; method in brief: as §1
Staphylococcus aureus = assay: Antibacterial activity against Staphylococcus aureus NBRC 100910 after overnight incubation by microdilution method; method in brief: as §1
Bacillus subtilis = assay: Antibacterial activity against Bacillus subtilis NBRC 13719 after overnight incubation by microdilution method; method in brief: as §1
[1] = Staphylococcus aureus, NBRC 100910, read-out: MIC
[2] = Bacillus subtilis, NBRC 13719, read-out: MIC

SMILES | Activity (Klebsiella pneumoniae) | Activity (Escherichia coli) | MIC (Staphylococcus aureus; [1]) [µM] | MIC (Bacillus subtilis; [2]) [µM] | MIC (Staphylococcus aureus) [µM] | MIC (Bacillus subtilis) [µM]
COc1cc(OC)c(C(c2ccccc2)c2c(O)cc(O)c3c(=O)c4ccc(O)cc4oc23)cc1OC (racemic) [listing 1 of 2 here] | inactive | inactive |  |  |  | 
COc1cc(OC)c(C(O)c2ccccc2)cc1OC (stereo not drawn) | inactive | inactive | > 100 | > 100 |  | 
CC1(C)S[C@@H]2[C@H](NC(=O)[C@H](N)c3ccccc3)C(=O)N2[C@H]1C(=O)O [AMPICILLIN] |  |  | 1.25 (≈ 0.437 µg/mL) | 1.25 (≈ 0.437 µg/mL) |  | 
COc1cc(OC)c(C(c2ccccc2)c2c(O)cc(O)c3c(=O)c4c(O)cc(O)cc4oc23)cc1OC (single isomer, unassigned; (-)) [listing 1 of 2 here] | inactive | inactive |  |  |  | 
COc1cc(OC)c(C(=O)c2ccccc2)cc1OC | inactive | inactive | > 100 | > 100 |  | 
COc1cc(OC)c(C(c2ccccc2)c2c(O)cc(O)c3c(=O)c4ccccc4oc23)cc1OC (single isomer, unassigned; (+)) [listing 1 of 2 here] |  |  |  |  | 10 (≈ 4.85 µg/mL) | 
NC[C@H]1O[C@H](O[C@H]2[C@H](O)[C@@H](O[C@H]3O[C@H](CO)[C@@H](O)[C@H](N)[C@H]3O)[C@H](N)C[C@@H]2N)[C@H](N)[C@@H](O)[C@@H]1O [BEKANAMYCIN] |  |  | 1.25 (≈ 0.604 µg/mL) | 1.25 (≈ 0.604 µg/mL) |  | 
COc1cc(OC)c(C(c2ccccc2)c2c(O)cc(O)c3c(=O)c4ccc(O)cc4oc23)cc1OC (racemic) [listing 2 of 2 here] |  |  |  | 12.5 (≈ 6.26 µg/mL) |  | 
COc1cc(OC)c(C(c2ccccc2)c2c(O)cc(O)c3c(=O)c4ccccc4oc23)cc1OC (single isomer, unassigned; (+)) [listing 2 of 2 here] | inactive | inactive |  |  |  | 
COc1cc(OC)c(C(c2ccccc2)c2c(O)cc(O)c3c(=O)c4c(O)cc(O)cc4oc23)cc1OC (single isomer, unassigned; (+)) [listing 1 of 2 here] | inactive | inactive |  |  |  | 
O=c1c2ccccc2oc2cc(O)cc(O)c12 | inactive | inactive | 100 (≈ 22.8 µg/mL) | > 100 |  | 
O=c1c2c(O)cc(O)cc2oc2cc(O)cc(O)c12 | inactive | inactive | 50 (≈ 13 µg/mL) | > 100 |  | 
O=c1c2ccc(O)cc2oc2cc(O)cc(O)c12 | inactive | inactive | 100 (≈ 24.4 µg/mL) | > 100 |  | 
COc1cc(OC)c(C(c2ccccc2)c2c(O)cc(O)c3c(=O)c4ccc(O)cc4oc23)cc1OC (stereo in doubt; (-)-2) [listing 1 of 2 here] |  |  | 10 (≈ 5.01 µg/mL) |  |  | 
COc1cc(OC)c2c(=O)c3c(O)cc(O)cc3oc2c1 | inactive | inactive | > 100 | > 100 |  | 
COc1cc(OC)c(C(c2ccccc2)c2c(O)cc(O)c3c(=O)c4c(O)cc(O)cc4oc23)cc1OC (single isomer, unassigned; (+)) [listing 2 of 2 here] |  |  |  |  | 10 (≈ 5.17 µg/mL) | 50 (≈ 25.8 µg/mL)
COc1cc(OC)c(C(c2ccccc2)c2c(O)cc(O)c3c(=O)c4ccc(O)cc4oc23)cc1OC (stereo in doubt; (-)-2) [listing 2 of 2 here] | inactive | inactive |  |  |  | 
COc1cc(OC)c2c(=O)c3c(O)cc(O)c(C(c4ccccc4)c4cc(OC)c(OC)cc4OC)c3oc2c1 (racemic) | inactive | inactive | > 100 | > 100 |  | 
COc1cc(OC)c2c(=O)c3c(O)cc(OC)c(C(c4ccccc4)c4cc(OC)c(OC)cc4OC)c3oc2c1 (racemic) | inactive | inactive | > 100 | > 100 |  | 
COc1cc(OC)c(C(c2ccccc2)c2c(O)cc(O)c3c(=O)c4ccc(O)cc4oc23)cc1OC (stereo in doubt; (+)-2) [listing 1 of 2 here] | inactive | inactive |  |  |  | 
COc1cc(OC)c(C(c2ccccc2)c2c(O)cc(O)c3c(=O)c4ccccc4oc23)cc1OC (racemic) [listing 1 of 2 here] |  |  |  | > 100 | 25 (≈ 12.1 µg/mL) | 
Oc1ccc(O)c(O)c1 | inactive | inactive | > 100 | > 100 |  | 
COc1cc(OC)c(C(c2ccccc2)c2c(O)cc(O)c3c(=O)c4c(O)cc(O)cc4oc23)cc1OC (single isomer, unassigned; (-)) [listing 2 of 2 here] |  |  | 12.5 (≈ 6.46 µg/mL) | 100 (≈ 51.7 µg/mL) |  | 
COc1cc(OC)c(C(c2ccccc2)c2c(O)cc(O)c3c(=O)c4ccccc4oc23)cc1OC (racemic) [listing 2 of 2 here] | inactive | inactive |  |  |  | 
COc1cc(OC)c(C(c2ccccc2)c2c(O)cc(O)c3c(=O)c4ccccc4oc23)cc1OC (single isomer, unassigned; (-)) [listing 1 of 2 here] |  |  |  |  | 50 (≈ 24.2 µg/mL) | 
COc1cc(OC)c(C(c2ccccc2)c2c(O)cc(O)c3c(=O)c4c(O)cc(O)cc4oc23)cc1OC (racemic) | inactive | inactive |  |  |  | 
COc1cc(OC)c(C(c2ccccc2)c2c(O)cc(O)c3c(=O)c4ccc(O)cc4oc23)cc1OC (stereo in doubt; (+)-2) [listing 2 of 2 here] |  |  |  |  |  | 10 (≈ 5.01 µg/mL)
COc1cc(O)c2c(=O)c3c(OC)cc(OC)cc3oc2c1 | inactive | inactive | > 100 | > 100 |  | 
COc1cc(OC)c(C(c2ccccc2)c2c(O)cc(O)c3c(=O)c4ccccc4oc23)cc1OC (single isomer, unassigned; (-)) [listing 2 of 2 here] | inactive | inactive |  |  |  | 
